Screens: PubChem BioAssay, The Scripps Research Institute Molecular Screening Center
Shown are actives, neighbours in structure and some others; about 1.8% of the full set was active somewhere.
M4 ag = CHRM4 agonism in calcium assay; AID 624127; hit rate 0.14% among 360,000; activation, % at 3 µM; CHO-K1 hM4/Gqi5, Fluo-8 calcium fluorescence; vehicle 0%, full acetylcholine response 100%; P08173;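 active = activation above the run mean over all test wells plus 3 SD, cut at about 32% in these data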;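 also: peak over basal fluorescence ratio per well then scaled between controls; 0% = DMSO wells and 100% = acetylcholine at EC100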
Target sequence (P08173 whole entry, looked up): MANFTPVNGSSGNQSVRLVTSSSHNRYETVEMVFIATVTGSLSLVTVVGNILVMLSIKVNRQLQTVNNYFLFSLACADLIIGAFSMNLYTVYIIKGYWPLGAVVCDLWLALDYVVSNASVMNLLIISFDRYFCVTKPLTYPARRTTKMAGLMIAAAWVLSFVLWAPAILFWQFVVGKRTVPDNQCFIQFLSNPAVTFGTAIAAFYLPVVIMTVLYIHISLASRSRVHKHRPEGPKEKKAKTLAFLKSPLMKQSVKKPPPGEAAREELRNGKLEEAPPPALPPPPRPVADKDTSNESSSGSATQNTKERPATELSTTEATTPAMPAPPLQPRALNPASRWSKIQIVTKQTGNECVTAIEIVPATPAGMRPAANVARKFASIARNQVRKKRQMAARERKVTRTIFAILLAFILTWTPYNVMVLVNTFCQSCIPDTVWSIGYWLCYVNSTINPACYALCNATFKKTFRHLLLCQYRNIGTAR
CHRM5 antagonist = blocks acetylcholine activation of human M5 receptor. CHO-hM5 cells, Fluo-8 calcium fluorescence, ACh EC80. hit rate 0.59% among 360,000. AID 624040. inhibition, % at 3 µM. P08912;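 active = inhibition above a per-plate cutoff, the mean of that plate's test compounds plus 3 SD, cut at about 27% in these data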;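 also: 0% = acetylcholine EC80 with DMSO and 100% = DMSO without agonist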
M4 PAM = positive allosteric modulators of human muscarinic M4 receptor; CHO-K1 hM4/Gqi5, Fluo-8 calcium fluorescence, ACh EC20; 0% = ACh EC20, 100% = maximal ACh; activation, % at 3 µM; hit rate 0.4% among 360,000; AID 624126;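 active = activation above its plate's cutoff, the mean activation of sample wells plus 3 SD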
CHRM5 agonist = agonists of human muscarinic M5 receptor (CHRM5). CHO-K1 hM5 cells, Fluo-8 calcium fluorescence; 0% DMSO wells, 100% maximal acetylcholine response. activation, % at 3 µM. hit rate 0.19% among 360,000. AID 624037;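 active = activation above the run's mean over test compounds plus 3 SD, cut at about 23% in these data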;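 also: signal is peak over basal fluorescence ratio across the kinetic read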
CHRM5 PAM = positive allosteric modulators of human muscarinic M5 receptor. P08912. activation, % at 3 µM. CHO-K1 hM5, Fluo-8 calcium, ACh EC20 PAM; 0% = ACh EC20, 100% = ACh EC100. hit rate 0.3% among 360,000;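 active = activation above the run cutoff, the mean activation of all test compounds plus 3 SD, cut at about 18% in these data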
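System: CHO-K1 hM5 cells. Reagent: acetylcholine, EC20 level. Compound dosing: single dose, 3 µM nominal final test concentration. Timing: Post-acetylcholine fluorescence recording 140 s. Detection: Fluo-8 calcium fluorescence. Read-out: % activation, ACh-normalized. Benchmarks: ACh EC20 and EC100 wells. Repeats: singlicate, one well per test compound.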
CHRM4 antagonist = CHRM4 antagonism in calcium assay | P08173 | CHO-hM4 cells, ACh EC80, Fluo-8 calcium fluorescence | inhibition, % at 3 µM | hit rate 0.73% among 360,000 | AID 624125;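 active = inhibition above its plate's cutoff, the mean inhibition of sample wells plus 3 SD, cut at about 27% in these data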;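 also: 0% = acetylcholine EC80 with DMSO and 100% = DMSO without agonist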
* marks the source's active call; other numbers are inactive results.

SMILES | M4 ag | CHRM5 antagonist | M4 PAM | CHRM5 agonist | CHRM5 PAM | CHRM4 antagonist
C(=Cc1c[nH]c2ccccc12)c1ccc2ccccc2n1 | 35.9* | 8.2 | -9.8 | 19.5 | -7.1 | 0.7
CCCCCNC(=O)C(c1cc2ccccc2o1)n1c(=O)c(-c2ccco2)nc2ccccc21 (configuration not stated) | 0.5 | -9.9 | 27.0* | 0.3 | 7.8 | -10.9
NC(=O)c1oc2ccccc2c1NC(=O)c1ccc(F)cc1 | 7.0 | 7.5 | -18.3 | 1.1 | -12.2 | 39.4*
OC(c1ccccc1)(c1nc(-c2ccccc2)cs1)C(F)(F)F (configuration not stated) | -0.8 | 4.4 | -5.6 | -0.9 | -9.0 | 2.7
CCOCCCNC(=O)C(NC(=O)CNC(C)=O)c1ccc(C)cc1 (configuration not stated) | 0.4 | -3.3 | 3.1 | 2.1 | 5.1 | 6.9
CCOC(=O)c1sc(NC(=O)Nc2ccccc2Cl)cc1C | 10.2 | 20.9 | -6.0 | 2.7 | -21.6 | -20.0
OCCN1CCN(C2Cc3cc(Cl)ccc3Sc3ccc(Cl)cc32)CC1 (configuration not stated) (tested in a mixture with another compound) | 13.2 | 8.1 | -16.7 | -8.9 | -10.8 | 20.9
N#C/C(=C/c1ccc(-c2ccc(S(N)(=O)=O)cc2)o1)c1nc2ccccc2s1 | 19.4 | 47.6* | -8.4 | 32.4* | -17.9 | 26.5*
O=C(NCc1ccccc1)C(C1CC1)n1c(CSCCOc2ccccc2)nc2ccccc21 (configuration not stated) | 5.5 | 18.3 | -5.5 | -2.1 | -10.8 | 7.9
Cc1ccn2c(=O)c(NC(=O)c3ccc(Br)o3)c(C)nc2c1 | 0.9 | 1.6 | 22.6* | 0.4 | -7.0 | 6.8
O=C(c1cccc(Br)c1)N1CCN(c2ccc(N3CCOCC3)nn2)CC1 | -0.1 | 3.0 | -5.9 | -4.5 | -5.5 | 16.6
Cc1ccc(C(=O)N2CCN(c3ccc(N4CCOCC4)nn3)CC2)cc1C | 1.3 | -1.1 | 18.2* | -0.5 | 9.4 | -3.5
O=C(NCCCN1CCOCC1)c1ccc2c(c1)N(Cc1c(F)cccc1Cl)C(=O)CS2 | 1.5 | 19.2 | -20.4 | -6.6 | -15.9 | 58.2*
Cc1ccc(S(=O)(=O)N2CCCCC2c2cccnc2)c(C)c1C (configuration not stated) | 1.5 | 2.9 | -14.5 | -7.4 | -4.0 | -3.5
O=c1[nH]c(C2CCN(S(=O)(=O)c3ccc(S(=O)(=O)NC4CC4)cc3)CC2)nc2c1nnn2Cc1cccc(F)c1 | 0.0 | 6.7 | -19.9 | -3.9 | -0.4 | 44.9*
COC(=O)C[C@@H]1C=C[C@H](NC(=O)Nc2ccc(F)cc2)[C@@H](CO)O1 | 1.1 | 5.3 | 6.3 | -0.6 | -7.2 | 4.7
COc1ccc(OC)c(S(=O)(=O)n2nnc3ccccc32)c1 | -0.2 | -1.1 | 1.8 | -1.0 | 2.4 | 10.1
Cc1nc(NC(=O)c2ccc(Br)o2)ccc1Br | 0.2 | 2.0 | 15.8* | -0.4 | 5.5 | -4.5
COc1ccc(-c2cc(CNc3nc(NC(C)C)nc4cc(-c5ccccc5)sc34)on2)cc1 | -0.6 | -2.7 | 1.3 | -1.8 | 0.8 | -5.4
NC(=O)c1cccc2c(=O)oc3ccccc3c12 | 0.6 | -9.8 | 6.3 | -2.5 | 18.8* | -5.2
CCOC(=O)CSc1nc(NC#N)nc(N(CC)CC)n1 | 0.4 | -18.1 | 1.8 | 0.3 | 18.7* | -12.7
CC12C=CC(=O)C=C1CCC1C2C(O)CC2(C)C1CCC2(O)C(=O)CO (configuration not stated) | 0.7 | 14.7 | -17.4 | -0.9 | -18.2 | 88.5*
CN[C@H](C)C(=O)NC[C@H]1O[C@@H](n2cc(C)c(=O)[nH]c2=O)C[C@@H]1O | 0.4 | -9.2 | 0.7 | 0.8 | 4.1 | -4.9
Cc1ccsc1C(=O)N1CCC1(C)C(=O)NS(=O)(=O)c1ccccc1C(F)(F)F (configuration not stated) | 0.9 | -6.8 | 4.7 | 1.1 | -1.4 | 5.2
O=C(Nc1cccnc1)Nc1cc(Cl)cc(Cl)c1 | 16.9 | 30.0* | -14.9 | 7.8 | -17.8 | 15.0
SMILES | M4 ag | CHRM5 antagonist | M4 PAM | CHRM5 agonist | CHRM5 PAM | CHRM4 antagonist
Cc1ccc(C(=O)N(Cc2ccccc2)C(C)(C)C)cc1C | -1.6 | 20.2 | -15.4 | -9.4 | -19.7 | 36.6*
CC(NC(=O)Cn1c(=O)[nH]c2ccsc2c1=O)C12CC3CC(CC(C3)C1)C2 (configuration not stated) | 0.9 | -2.6 | 19.2* | 0.9 | 0.8 | 0.2
CCCCNC(=O)C[C@@H]1C[C@@]2(C(=O)OCC)CCC=C2N(Cc2ccc(Cl)cc2Cl)C1=O | 0.1 | 3.4 | 6.6 | -3.2 | -2.1 | -1.6
CN1CCN(C2Cc3cc(Cl)ccc3Sc3cc(F)ccc32)CC1 (configuration not stated) | 22.8 | 58.8* | -64.4 | -17.6 | -31.8 | 94.2*
CCCC(=O)N1CCC1(C)C(=O)Nc1ccc(OC)c(OC)c1 (configuration not stated) | 0.4 | -1.9 | -2.1 | 0.1 | -4.8 | 0.1
CCOC(=O)N1CCN(C(=O)CSc2nnc(-c3ccccc3OC)o2)CC1 | -0.5 | -5.2 | 29.6* | 1.3 | 0.5 | 10.0
Cc1ccc(NC(=O)C2CCN(S(=O)(=O)c3cc([N+](=O)[O-])ccc3Cl)CC2)nc1 | 15.9 | 18.2 | -9.4 | 0.9 | -20.6 | 21.4
Cc1oc(S(=O)(=O)N2CCCCC2)cc1NC(=O)Nc1ccc(Cl)cc1 | 22.1 | 31.7* | -23.7 | 8.7 | -28.1 | 0.6
CCC[C@@H](CN1CCC[C@H]1CN1C(N)=NC[C@@H]1Cc1ccccc1)N1C[C@@H]([C@H](C)CC)N(CCCC2CCCC2)C1=N | 8.1 | 13.0 | -15.8 | -11.2 | -39.6 | 41.5*
O=C(/C=C/[C@H]1O[C@@H](n2ccc(=O)[nH]c2=O)[C@H](O)[C@@H]1O)NC(c1ccccc1)c1ccccc1 | 0.1 | 2.9 | 10.7 | 2.1 | 6.2 | 5.1
COC(=O)c1c(-c2ccncc2)csc1NC(=O)c1ccoc1C | 0.3 | -2.6 | 48.2* | -4.8 | -2.9 | 31.8*
CCOC(=O)c1c(C)[nH]c(C)c1C(=O)CSc1nc2ccccc2[nH]1 | 8.6 | 2.4 | -14.4 | 1.6 | -6.2 | 9.5
CN(C(=O)CCN1C(=O)/C(=C/c2ccccc2)SC1=S)C1CCS(=O)(=O)C1 (configuration not stated) | 3.3 | 20.5 | 0.2 | 2.0 | 30.5* | -5.2
COc1cc([N+](=O)[O-])cc(/C=C2/SC(=S)N(Cc3ccccc3)C2=O)c1O | 32.2* | 11.3 | -19.6 | 9.0 | -4.8 | 22.6
CN1CCN(S(=O)(=O)c2ccc(N3CCN(S(=O)(=O)/C=C/c4ccccc4)CC3)nc2)CC1 | 1.7 | -6.0 | -13.6 | -11.9 | -15.8 | 30.2*
COc1ccc(NS(=O)(=O)c2ccc(C(=O)N(C)Cc3ccc(C)o3)cc2)cc1 | 14.3 | -2.2 | -3.5 | 27.5* | -4.1 | -2.5
CC(N)C(=O)NC(CO)C(O)C(N)C=O (configuration not stated) | -0.1 | 3.6 | 7.3 | 4.3 | 0.0 | 2.7
C[C@H]1CN(c2ccccc2)C(=O)[C@@H]1CC(=O)Nc1ccc(Br)cc1 | 11.6 | 27.4* | -0.3 | 3.7 | -10.3 | -0.4
O=C(Nc1ccc2c(c1)OCCO2)c1ccccc1 | 21.5 | 16.4 | -14.3 | 1.5 | -9.6 | 28.8*
CCN1CCN(c2ccc(NC(=O)c3ccccc3F)cc2Cl)CC1 | -0.1 | 11.9 | -13.1 | -17.7 | -25.8 | 16.4
